The source of these data is ChEMBL document CHEMBL3826928, “Incorporation of Phosphonate into Benzonaphthyridine Toll-like Receptor 7 Agonists for Adsorption to Aluminum Hydroxide” (J Med Chem, 2016).

Series [1] concerns the target T1, Toll-like receptor 7 (Mus musculus, UniProt P58681).
T1 sequence (P58681 whole entry): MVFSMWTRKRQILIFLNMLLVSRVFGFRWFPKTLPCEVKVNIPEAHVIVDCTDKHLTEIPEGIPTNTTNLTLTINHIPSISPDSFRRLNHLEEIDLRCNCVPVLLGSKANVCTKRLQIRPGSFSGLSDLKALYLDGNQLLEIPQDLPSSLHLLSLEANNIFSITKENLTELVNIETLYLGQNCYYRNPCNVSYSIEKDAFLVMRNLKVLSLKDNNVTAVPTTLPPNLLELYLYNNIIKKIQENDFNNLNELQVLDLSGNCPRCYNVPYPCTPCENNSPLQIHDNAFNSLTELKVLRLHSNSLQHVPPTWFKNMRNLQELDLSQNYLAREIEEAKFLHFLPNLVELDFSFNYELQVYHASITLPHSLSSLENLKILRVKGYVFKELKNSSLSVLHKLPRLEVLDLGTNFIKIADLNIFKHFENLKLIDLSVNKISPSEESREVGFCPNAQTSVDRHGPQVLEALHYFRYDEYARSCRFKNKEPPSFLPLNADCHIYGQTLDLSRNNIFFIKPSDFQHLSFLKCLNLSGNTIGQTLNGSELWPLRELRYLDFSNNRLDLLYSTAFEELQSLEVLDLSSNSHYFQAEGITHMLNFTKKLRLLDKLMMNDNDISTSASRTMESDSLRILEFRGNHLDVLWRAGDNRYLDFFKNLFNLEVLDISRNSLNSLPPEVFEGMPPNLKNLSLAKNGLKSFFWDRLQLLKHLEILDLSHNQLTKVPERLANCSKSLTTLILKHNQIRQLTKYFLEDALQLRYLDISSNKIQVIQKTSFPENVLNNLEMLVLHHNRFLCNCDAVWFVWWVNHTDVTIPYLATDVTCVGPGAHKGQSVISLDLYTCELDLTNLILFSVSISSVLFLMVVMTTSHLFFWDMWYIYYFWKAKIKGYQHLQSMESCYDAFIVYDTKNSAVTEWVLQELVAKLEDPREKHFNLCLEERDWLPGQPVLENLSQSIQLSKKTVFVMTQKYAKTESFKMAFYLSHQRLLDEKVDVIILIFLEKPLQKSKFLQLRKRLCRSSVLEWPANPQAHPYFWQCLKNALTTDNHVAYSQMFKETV
The series can be described thus: Agonist activity at TLR7 in Balb/c mouse splenocytes assessed as induction of IL-6 secretion in supernatant after 18 hrs. Format: cell-based. A digest of the protocol: (§1)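 Spleens from female BALB/c mice (6−10 weeks), single-cell suspension, RBC lysis; 5 × 10⁵ splenocytes per well in RPMI 1640 with 10% FCS, 2-ME. Compounds as sodium salts (1 equiv NaOH) from 10 mM water stocks, 3-fold 10-point dilutions from 30 μM.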

The target in series [2] is T2, Toll-like receptor 7 (Mus musculus) (UniProt P58681).
T2 sequence (whole entry): T1 sequence (P58681 whole entry)
Nature of the series: Agonist activity at TLR7 in Balb/c mouse splenocytes assessed as induction of IL-6 secretion in supernatant after 18 hrs relative to resiquimod. Format: cell-based. Put shortly: as §1

In series [3] the target is T3, Toll-like receptor 7 (Homo sapiens, UniProt Q9NYK1).
T3 sequence (Q9NYK1 whole entry): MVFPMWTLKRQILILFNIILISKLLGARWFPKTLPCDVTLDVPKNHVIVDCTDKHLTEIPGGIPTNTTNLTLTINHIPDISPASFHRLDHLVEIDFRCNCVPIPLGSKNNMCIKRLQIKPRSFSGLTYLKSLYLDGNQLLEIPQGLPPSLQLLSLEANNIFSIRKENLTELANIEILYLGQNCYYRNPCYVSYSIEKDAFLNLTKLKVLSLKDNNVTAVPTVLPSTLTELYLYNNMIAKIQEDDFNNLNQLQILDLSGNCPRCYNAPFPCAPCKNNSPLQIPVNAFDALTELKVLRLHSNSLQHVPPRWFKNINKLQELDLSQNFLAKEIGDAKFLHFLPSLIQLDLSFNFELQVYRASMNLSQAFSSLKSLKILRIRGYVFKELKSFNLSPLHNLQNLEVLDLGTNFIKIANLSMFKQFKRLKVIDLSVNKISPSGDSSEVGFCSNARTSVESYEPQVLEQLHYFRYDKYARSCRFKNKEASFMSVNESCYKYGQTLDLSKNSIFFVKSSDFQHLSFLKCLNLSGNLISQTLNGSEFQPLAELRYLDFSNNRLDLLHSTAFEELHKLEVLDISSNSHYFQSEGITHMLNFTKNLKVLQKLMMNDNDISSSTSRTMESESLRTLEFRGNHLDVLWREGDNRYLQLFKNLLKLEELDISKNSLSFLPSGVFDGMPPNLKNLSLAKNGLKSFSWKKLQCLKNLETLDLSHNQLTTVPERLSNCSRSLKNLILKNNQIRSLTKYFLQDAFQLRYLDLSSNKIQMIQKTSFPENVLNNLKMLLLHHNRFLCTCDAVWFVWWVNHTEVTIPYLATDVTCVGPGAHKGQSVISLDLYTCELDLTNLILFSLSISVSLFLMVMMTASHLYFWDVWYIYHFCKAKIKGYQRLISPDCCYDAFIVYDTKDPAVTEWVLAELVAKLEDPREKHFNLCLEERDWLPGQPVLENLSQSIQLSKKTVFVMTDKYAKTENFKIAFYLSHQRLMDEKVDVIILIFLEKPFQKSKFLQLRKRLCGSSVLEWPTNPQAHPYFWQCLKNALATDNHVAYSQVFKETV
The series can be described thus: Agonist activity at TLR7 in human PBMC assessed as induction of IL-6 secretion in supernatant after 18 hrs. As to conditions: read-out: EC50. A digest of the protocol: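 Isolated human PBMCs washed in PBS, resuspended in RPMI1640 with 10% heat-inactivated FBS, pyruvate, HEPES, at 1 × 10⁶ cells/mL. Compounds as in-situ sodium salts from 10 mM aqueous stocks, 3-fold 10-point dilutions from 30 μM.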

Series [4] is described as follows: Aqueous solubility of compound in pH 1.5 to 10 solution by potentiometric titration method. Format: physicochemical. As to conditions: buffer; call rule not given here. Put shortly:
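About 2 mg solid titrated potentiometrically from pH 10 to pH 1.5 on Sirius T3 after pKa determination with MeOH cosolvent; intrinsic solubility calculated from pKa shift on precipitation (Noyes−Whitney), solubility−pH profile extrapolated by Henderson−Hasselbalch.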

Series [5] deals with Serum. The series can be described thus: Drug level in Balb/c mouse serum at 100 ug, im measured at 24 hrs post dose. Format: ADME, organism-based. The note with it: in vivo. Put shortly:
(§2)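 Female BALB/c mice (6−8 weeks, 3 per group) given 100 μg intramuscularly, with or without alum, 50 μL in each hind leg. Serum from retro-orbital bleeds at time points; protein precipitation, reverse-phase LC and ESI+ MRM mass spectrometry. Injected muscle drug level measured at 24 h.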

In series [6] the test system is Muscle tissue. The series can be described thus: Drug level in Balb/c mouse muscle at 100 ug, im measured at 24 hrs post dose. Format: ADME, organism-based. As to conditions: in vivo. A digest of the protocol: as §2
For series [7], the system named is Serum. Nature of the series: Drug level in Balb/c mouse serum at 100 ug, im measured up to 24 hrs post dose using alum bound compound formulation. Format: ADME, organism-based. As to conditions: in vivo. A digest of the protocol:
as §2

The test system of series [8] is Muscle tissue. The series can be described thus: Drug level in Balb/c mouse muscle at 100 ug, im measured at 24 hrs post dose using alum bound compound formulation. Format: ADME, organism-based. The note with it: in vivo. Put shortly: as §2
A short description of series [9]: Aqueous solubility of compound in pH 6.5 to 7.2 solution incubated for 24 hrs by saturated shake flask method. Format: physicochemical. As to conditions: buffer, pH 6.5, 24 h.

The structures appear in SMILES notation.

What is called EC50 is the concentration that produces a half-maximal response.

For `Cc1cc(OCCCC(F)(F)P(=O)(O)O)ccc1CCc1cnc2c(N)nc3cc(CCC(=O)O)ccc3c2c1`, the 50% effective concentration (EC50) at Toll-like receptor 7 [1] stood at 2400 nM; on Toll-like receptor 7 [3] it was 360 nM. Besides, the %max in [2] stood at 74%.
`Cc1cc(OCCOCCOCCC(F)(F)P(=O)(O)O)ccc1CCc1cnc2c(N)nc3cc(CCC(=O)O)ccc3c2c1`: the half-maximal effective concentration (EC50) on Toll-like receptor 7 [1] came to 1200 nM; on Toll-like receptor 7 [3], 2100 nM. Further, the %max in series [2] stood at 80%.
`Cc1cc(OCCOCCOCCP(=O)(O)O)ccc1CCc1cnc2c(N)nc3cc(CCC(=O)O)ccc3c2c1`: the EC50 on Toll-like receptor 7 [1] stood at 190 nM; at Toll-like receptor 7 [3], 490 nM. Moreover, the %max in series [2] amounted to 140%. Also, the solubility entry in series [4] is reported as “soluble”.
Consider `Cc1ccc2c(c1)nc(N)c1ncc(CCc3ccc(OCCOCCOCCC(F)(F)P(=O)(O)O)cc3C)cc12`, for which the concentration giving a half-maximal response (EC50) stood at 810 nM on Toll-like receptor 7 [1] and 980 nM on Toll-like receptor 7 [3]. Further, the %max in series [2] worked out at 100%. In addition, in series [4], the solubility entry is “soluble”. Moreover, the Drug uptake entry is “Active” in the series with Serum [5], “Not Active” in the series with Muscle tissue [6], “Not Active” in the series on Serum [7] and “Active” in the series on Muscle tissue [8].
Consider `Cc1ccc2c(c1)nc(N)c1ncc(CCc3ccc(OCCCP(=O)(O)O)cc3C)cc12`, for which the values for the EC50 at Toll-like receptor 7 [1] and at Toll-like receptor 7 [3] were 1100 nM and 30000 nM, respectively. For the same molecule, in series [2], the %max is 98%. For the same molecule, in series [9], the solubility result is listed as “Insoluble”.
